Test results as given in PubChem BioAssay AID492978 (The Scripps Research Institute Molecular Screening Center, 2010).
Active and inactive are the calls of the source.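 How the source made its calls: active means inhibition of the malaria parasite aminopeptidase at 45% or more; inactive means inhibition below 45%.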

Molecular target: Aminopeptidase N (Plasmodium falciparum (isolate 3D7)) (UniProt O96935)
Test: P. falciparum M1 aminopeptidase enzyme inhibition – biochemical, fluorescence, recombinant enzyme, assay provider, late-stage follow-up (AID 492978)
Settings: recombinant PfM1AAP, H-Leu-NHMec fluorescence; at 5 µM; hits give high values
Method in brief: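 System: Recombinant Plasmodium falciparum M1 alanyl aminopeptidase (rPfM1AAP) | Amount: Enzyme at 1 µg/mL | Detection: Kinetic fluorescence, excitation 370 nm, emission 460 nm | Incubation: 10 min preincubation, 30 min kinetic reading | Doses: Single test compound dose of 5 µM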

Sequence of Aminopeptidase N (Plasmodium falciparum (isolate 3D7)) (O96935 whole entry, looked up): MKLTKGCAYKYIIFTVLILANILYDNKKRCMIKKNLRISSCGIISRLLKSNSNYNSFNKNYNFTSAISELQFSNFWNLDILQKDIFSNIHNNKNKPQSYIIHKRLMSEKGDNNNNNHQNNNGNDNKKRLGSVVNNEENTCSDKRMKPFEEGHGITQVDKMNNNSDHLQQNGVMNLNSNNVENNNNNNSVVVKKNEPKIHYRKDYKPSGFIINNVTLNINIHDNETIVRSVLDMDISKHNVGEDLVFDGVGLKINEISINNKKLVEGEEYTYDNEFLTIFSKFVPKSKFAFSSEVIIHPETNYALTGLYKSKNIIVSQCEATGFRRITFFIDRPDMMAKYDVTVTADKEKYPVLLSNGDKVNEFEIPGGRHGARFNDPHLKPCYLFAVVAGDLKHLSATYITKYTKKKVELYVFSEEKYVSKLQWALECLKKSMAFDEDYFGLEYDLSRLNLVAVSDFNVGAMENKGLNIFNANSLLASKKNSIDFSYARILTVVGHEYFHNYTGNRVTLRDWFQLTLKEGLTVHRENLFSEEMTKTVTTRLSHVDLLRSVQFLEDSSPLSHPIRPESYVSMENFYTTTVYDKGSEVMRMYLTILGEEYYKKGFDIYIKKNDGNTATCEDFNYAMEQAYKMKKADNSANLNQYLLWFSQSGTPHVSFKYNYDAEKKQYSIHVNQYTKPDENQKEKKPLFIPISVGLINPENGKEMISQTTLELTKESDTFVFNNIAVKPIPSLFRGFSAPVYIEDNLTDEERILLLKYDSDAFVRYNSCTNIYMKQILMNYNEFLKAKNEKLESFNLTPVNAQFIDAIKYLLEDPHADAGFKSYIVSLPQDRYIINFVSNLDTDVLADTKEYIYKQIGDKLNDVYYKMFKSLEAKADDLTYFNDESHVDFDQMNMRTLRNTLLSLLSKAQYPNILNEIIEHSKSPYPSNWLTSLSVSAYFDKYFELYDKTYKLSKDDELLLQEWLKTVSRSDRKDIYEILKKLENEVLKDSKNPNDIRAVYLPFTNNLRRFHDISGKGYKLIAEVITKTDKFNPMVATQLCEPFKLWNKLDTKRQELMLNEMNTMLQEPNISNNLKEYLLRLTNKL

`O=C1/C(=C/c2cccs2)SC(=S)N1NS(=O)(=O)c1ccccc1` was tested, and the inhibition was 20% (inactive).

With `O=C(O)CCC(=O)N1N=C(c2c(-c3ccccc3)c3cc(Cl)ccc3[nH]c2=O)CC1c1ccco1` (stereo not drawn) the inhibition was 13% (inactive).

For `O=C(O)CCC(=O)N1N=C(c2c(-c3ccccc3)c3cc(Cl)ccc3[nH]c2=O)CC1c1cccs1` (stereo not drawn), the inhibition was 13% (inactive).

With `O=C(NCc1ccco1)C1CCCN(S(=O)(=O)c2cccc3nonc23)C1` (stereo not drawn) the inhibition was 17% (inactive).

`O=C1N=c2ccccc2=C1c1sc(=S)n(NC(=O)c2cccc(O)c2)c1O` showed an inhibition of 48%.

In the case of `COc1ccc(OC)c(/C=C2\SC(=S)N(C(C(=O)O)c3ccccc3)C2=O)c1` (stereo not drawn), the inhibition is reported as 16% (inactive).

Work on `O=C(NCCC1=CCCCC1)C1CCN(S(=O)(=O)c2ccc(Br)s2)CC1` yielded an inhibition of 45%.

For `COc1ccccc1-c1nc2ccccc2c(=O)n1NC(=O)c1cccs1`, the inhibition was 38% (inactive).

In the case of `COc1ccc(C2CC(c3c(-c4ccccc4)c4cc(Cl)ccc4[nH]c3=O)=NN2C(=O)CCC(=O)O)cc1` (stereo not drawn), the inhibition is reported as 0% (inactive).

With `O=C1N=c2ccccc2=C1c1sc(=S)n(NC(=O)c2ccccc2)c1O` the inhibition was 13% (inactive).

Compound `O=C(NCc1cccc(F)c1)C1CCN(S(=O)(=O)Cc2ccccc2)CC1` has an inhibition of 69%.

For `CC(=O)N1N=C(c2c(O)n(C)c(=O)n(C)c2=O)CC1c1ccccc1` (stereo not drawn), the inhibition was 7% (inactive).

For `O=C(Nn1c(C2CCC2)nc2ccccc2c1=O)c1cccs1`, the inhibition was 8% (inactive).
